{"source": "ChEMBL document CHEMBL1126092", "about": "“Design, synthesis, and biological evaluation of novel 4-substituted 1-methyl-1,2,3,6-tetrahydropyridine analogs of MPTP” (J Med Chem, 1992)", "key": {"[1]": {"substrate": "CN1CC=C(OC(=O)N(C)c2ccccc2)CC1", "assay": "(§1) Tested against Monoamine oxidase B enzyme from bovine liver mitochondria", "summary_of_the_method": "(§2)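 Bovine liver mitochondrial MAO-B, 0.05 unit/mL (unit = 1 μmol benzylamine→benzaldehyde per min; equivalent to 3.7 nmol protein), incubated at 37 °C in 0.1 M sodium phosphate pH 7.4. Reaction started by substrate addition, final 0.1–3.0 mM. Product formation monitored spectrophotometrically, initial rates taken 30–180 s after enzyme addition. Apparent Vmax and KM from double reciprocal plot.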"}, "[2]": {"substrate": "CN1CC=C(Oc2ccccc2)CC1", "assay": "as §1", "summary_of_the_method": "as §2"}, "[3]": {"substrate": "CN1CC=C(OC(=O)N(C)C)CC1", "assay": "as §1", "summary_of_the_method": "as §2"}, "[4]": {"substrate": "CN1CC=C(Sc2ccccc2)CC1", "assay": "as §1", "summary_of_the_method": "as §2"}, "[5]": {"substrate": "CN1CC=C(Cc2ccccc2)CC1", "assay": "as §1", "summary_of_the_method": "as §2"}}}
{"protein": "Amine oxidase [flavin-containing] B (Bos taurus) (protein) MSSKCDVVVVGGGISGMAAAKLLHDSGLNVIVLEARDRVGGRTYTLRNQKVKYVDLGGSYVGPTQNHILRLSKELGLETYKVNEVERLIHHTKGKSYPFRGSFPSVWNPITYLDHNNLWRTMDDMGREIPSDAPWKAPLAEQWDLMTMKELLDKICWTESSKQLAILFVNLCVTAEIHEVSALWFLWYVKQCGGTTRIFSTSNGGQERKFVGGSGQVSERIMDLLGDRVKLERPVIHIDQTGENVLVETLNHELYEAKYVISAVPPVLGMKIHFNPPLPMMRNQLITRVPLGSVIKSIVYYKEPFWRNMDYCGSMIIEGEEAPVAYALDDTKPDGSYPAIIGFILAHKARKLARLTKEERLKKLCDLYAKVLGSQEALHPVHYEEKNWCEEQYSGGCYTSYFPPGIMTQYGRVLRQPVGRIYFAGTETATHWSGYMEGAVEAGERAAREILHAMGKIPEDEIWLPEPESVDVPAKPITTTFLQRHLPSVPGLLKLIGLTTIFSATALGFLAHKRGLLVRI", "values": [{"measurement": "Km", "setting": "[1]", "value": 3850, "unit": "µM"}, {"measurement": "Vmax", "setting": "[1]", "value": 0.255, "unit": "µM/min"}, {"measurement": "Km", "setting": "[2]", "value": 234, "unit": "µM"}, {"measurement": "Vmax", "setting": "[2]", "value": 0.161, "unit": "µM/min"}, {"measurement": "Km", "setting": "[3]", "value": 7100, "unit": "µM"}, {"measurement": "Vmax", "setting": "[3]", "value": 0.401, "unit": "µM/min"}, {"measurement": "Km", "setting": "[4]", "value": 80, "unit": "µM"}, {"measurement": "Vmax", "setting": "[4]", "value": 0.274, "unit": "µM/min"}, {"measurement": "Km", "setting": "[5]", "value": 83, "unit": "µM"}, {"measurement": "Vmax", "setting": "[5]", "value": 0.222, "unit": "µM/min"}]}
